Results from ChEMBL document CHEMBL3758103, “Anti-herpetic and anti-dengue activity of abietane ferruginol analogues synthesized from (+)-dehydroabietylamine” (Eur J Med Chem, 2016).
≈ marks a conversion by molar mass, not a printed value. Calls of active or inactive are those of the source. The rule behind the calls is not given here.

Legend:
HeLa [1] = assay: Cytotoxicity against human HeLa cells assessed as cell growth inhibition after 48 hrs by MTT assay; type: functional, cell-based
Procedure, shortened: (§1)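 MTT assay. Vero and HeLa cells plated at 2.0 × 10^4/well and preincubated 24 h; Jurkat and U937 plated at 3.0 × 10^4/well. Compounds were applied 48 h at 37 °C, 5% CO2, with 0.05% DMSO. Absorbance read at 570 nm and IC50 taken by linear regression. Values are the geometric mean of two experiments in quadruplicate.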

HeLa [2] = assay: Selectivity index, ratio of IC50 for African green monkey Vero cells to IC50 for human HeLa cells; type: functional
Procedure, shortened: (§2)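 SI calculated as Vero IC50 divided by HeLa, Jurkat or U937 IC50, all from the 48 h MTT assay.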

Jurkat [3] = assay: Cytotoxicity against human Jurkat cells assessed as cell growth inhibition after 48 hrs by MTT assay; type: functional, cell-based; procedure, shortened: as §1
Jurkat [4] = assay: Selectivity index, ratio of IC50 for African green monkey Vero cells to IC50 for human Jurkat cells; type: functional; procedure, shortened: as §2
[5] = Cytotoxicity against human U937 cells assessed as cell growth inhibition after 48 hrs by MTT assay; type: functional, cell-based; details: U-937, 48 h; procedure, shortened: as §1
Vero [6] = assay: Selectivity index, ratio of IC50 for African green monkey Vero cells to IC50 for human U937 cells; type: functional; procedure, shortened: as §2
Vero [7] = assay: Cytotoxicity against African green monkey Vero cells assessed as cell growth inhibition after 48 hrs by MTT assay; type: cell-based; details: Chlorocebus sabaeus; procedure, shortened: as §1
Fusarium oxysporum = assay: Antifungal activity against Fusarium oxysporum ATCC 48112 assessed as microbial growth inhibition after 48 hrs by microdilution assay; type: functional, organism-based
Procedure, shortened: (§3)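 Broth microdilution under CLSI M38-A with modifications, in duplicate, at final compound concentrations of 50–3.125 μg/mL. […] Values are the geometric mean of duplicate tests in three assays. Assay DMSO was 0.05%.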

Aspergillus fumigatus = assay: Antifungal activity against Aspergillus fumigatus ATCC 204305 assessed as microbial growth inhibition by microdilution assay; type: functional, organism-based; procedure, shortened: as §3
Aspergillus flavus = assay: Antifungal activity against Aspergillus flavus ATCC 204304 assessed as microbial growth inhibition by microdilution assay; type: functional, organism-based; procedure, shortened: as §3
Aspergillus terreus = assay: Antifungal activity against Aspergillus terreus CDC 317 assessed as microbial growth inhibition by microdilution assay; type: functional, organism-based; procedure, shortened: as §3
Candida albicans = assay: Antifungal activity against Candida albicans […] assessed as microbial growth inhibition after 24 hrs by microdilution assay; type: functional, organism-based
Procedure, shortened: (§4)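 Yeast microdilution by the AFST-EUCAST method at an inoculum of 1–5 × 10^5 CFU/mL, final compound concentrations 50–3.125 μg/mL, in duplicate. MIC is the lowest concentration giving 90% growth reduction after 24 h at 35 °C. Untreated inoculum served as negative control. Values are the geometric mean of duplicate tests in three assays.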

Candida parapsilosis = assay: Antifungal activity against Candida parapsilosis ATCC 22019 assessed as microbial growth inhibition after 24 hrs by microdilution assay; type: functional, organism-based; procedure, shortened: as §4
Candida tropicalis = assay: Antifungal activity against Candida tropicalis ATCC 200956 assessed as microbial growth inhibition after 24 hrs by microdilution assay; type: functional, organism-based; procedure, shortened: as §4
Human alphaherpesvirus 1 [8] = assay: Antiviral activity against HHV1 CDC Atlanta infected in African green monkey Vero cells assessed as reduction of viral titer at maximal non-toxic concentration after 48 hrs by crystal violet staining assay relative to control; type: functional
Procedure, shortened: (§5)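 End-point titration on Vero monolayers (2.0 × 10^4 cells/well, ≥80% confluent) with 10 TCID50 virus. Virus–compound mixtures (6.25–50 μg/mL) in DMEM/2% FBS with CMC (1% for HHV-1, 0.5% for HHV-2) were held 15 min at room temperature. Incubation was 48 h (HHV-1) or 72 h (HHV-2) at 37 °C, then formaldehyde/crystal violet staining and plaque counting. Read-out is the viral titer reduction factor. Two experiments in quadruplicate.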

Human alphaherpesvirus 2 [9] = assay: Antiviral activity against HHV-2 VR-734-G infected in African green monkey Vero cells assessed as reduction of viral titer at maximal non-toxic concentration after 72 hrs by crystal violet staining assay relative to control; type: functional; procedure, shortened: as §5
Human alphaherpesvirus 2 [10] = assay: Antiviral activity against HHV-2 VR-734-G infected in African green monkey Vero cells assessed as maximal non toxic concentration causing reduction of viral titer after 72 hrs by crystal violet staining assay; type: functional; procedure, shortened: as §5
Vero [11] = assay: Cytotoxicity against African green monkey Vero cells assessed as inhibition of cell proliferation after 72 hrs; type: cell-based; details: Chlorocebus sabaeus
Human alphaherpesvirus 1 [12] = assay: Antiviral activity against HHV-1 CDC Atlanta infected in African green monkey Vero cells assessed as reduction in plaque formation administered post viral infection after 72 hrs by crystal violet staining technique; type: functional, organism-based; details: Human alphaherpesvirus 1, CDC Atlanta, Vero, 72 h; read-out: EC50
Procedure, shortened: (§6)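 Plaque reduction on Vero monolayers (2.5 × 10^4 cells/well) infected with 100 PFU/well. Pre-infection arm: virus–compound mixture added for 1 h at 37 °C, PBS wash, then CMC overlay. Post-infection arm: virus adsorbed 1 h, washed, then compound given in CMC. CMC was 1% for HHV-1, 0.75% for HHV-2 and 2% for DENV-2. Plates ran 72 h (HHV) or 8 days (DENV-2) before crystal violet staining. EC50 came from linear regression over ≥4 dilutions in quadruplicate.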

Human alphaherpesvirus 2 [13] = assay: Antiviral activity against HHV-2 VR-734-G infected in African green monkey Vero cells assessed as reduction in plaque formation administered post viral infection after 72 hrs by crystal violet staining technique; type: functional, organism-based; details: Human alphaherpesvirus 2, VR-734-G; procedure, shortened: as §6
Human alphaherpesvirus 1 [14] = assay: Antiviral activity against HHV-1 CDC Atlanta infected in African green monkey Vero cells assessed as maximal non toxic concentration causing reduction of viral titer after 48 hrs by crystal violet staining assay; type: functional; procedure, shortened: as §5
dengue virus type 2 [15] = assay: Antiviral activity against DENV-2 New guinea infected in African green monkey Vero cells assessed as inhibition of virus-induced cytopathic effect after 3 days by crystal violet staining based inverted microscopic analysis relative to control; type: functional, organism-based
Vero [16] = assay: Cytotoxicity against African green monkey Vero cells assessed as inhibition of cell proliferation after 8 days; type: cell-based; details: Chlorocebus sabaeus, 192 h
Human alphaherpesvirus 1 [17] = assay: Antiviral activity against HHV-1 CDC Atlanta infected in African green monkey Vero cells assessed as reduction in plaque formation administered simultaneously with virus for 1 hr measured after 72 hrs by crystal violet staining technique; type: functional, organism-based; procedure, shortened: as §6
Human alphaherpesvirus 2 [18] = assay: Antiviral activity against HHV-2 VR-734-G infected in African green monkey Vero cells assessed as reduction in plaque formation administered simultaneously with virus for 1 hr measured after 72 hrs by crystal violet staining technique; type: functional, organism-based; procedure, shortened: as §6
dengue virus type 2 [19] = assay: Antiviral activity against DENV-2 New guinea infected in African green monkey Vero cells assessed as reduction in plaque formation administered simultaneously with virus for 1 hr measured after 8 days by crystal violet staining technique; type: functional, organism-based; procedure, shortened: as §6
dengue virus type 2 [20] = assay: Antiviral activity against DENV-2 New guinea infected in African green monkey Vero cells assessed as reduction in plaque formation administered post viral infection after 8 days by crystal violet staining technique; type: functional, organism-based; details: 192 h; procedure, shortened: as §6
[21] = Selectivity index, ratio of IC50 for African green monkey vero cells to EC50 for HHV-1 compound administered post viral infection
Procedure, shortened: (§7)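 Antiviral SI calculated as Vero IC50 divided by the post-infection plaque-reduction EC50 for each virus on Vero cells.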

[22] = Selectivity index, ratio of IC50 for African green monkey vero cells to EC50 for HHV-2 compound administered post viral infection; procedure, shortened: as §7
[23] = Selectivity index, ratio of IC50 for African green monkey vero cells to EC50 for DENV-2 compound administered post viral infection; procedure, shortened: as §7
Human alphaherpesvirus 2 [24] = assay: Antiviral activity against HHV-2 VR-734-G infected in African green monkey Vero cells assessed as viral plaque size reduction at 20.8 uM after 72 hrs by crystal violet staining based inverted microscopic analysis relative to control; type: functional; set-up: scale not given: the % may be the effect or the level left
Procedure, shortened: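 Vero cells (2.5 × 10^4/well) infected with 100 PFU/well, with compound in CMC added 2 h after infection. Incubation was 72 h for HHV strains and 8 days for DENV-2, then formaldehyde/crystal violet staining. Twenty plaques per concentration per well were imaged and their areas […] measured against mock-treated controls. Two experiments in duplicate.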

Trichophyton rubrum = assay: Antifungal activity against Trichophyton rubrum ATCC 28188 assessed as microbial growth inhibition after 6 days by microdilution assay; type: functional; details: ATCC 28188, 144 h; procedure, shortened: as §3
[25] = system: Trichophyton mentagrophytes; assay: Antifungal activity against Trichophyton mentagrophytes ATCC 24198 assessed as microbial growth inhibition after 6 days by microdilution assay; type: functional; details: ATCC 24198, 144 h; procedure, shortened: as §3

Row | Structure (SMILES) | IC50 (HeLa [1]) [µM] | Ratio IC50 (HeLa [2]) | IC50 (Jurkat [3]) [µM] | Ratio IC50 (Jurkat [4]) | IC50 [5] [µM] | Ratio IC50 (Vero [6]) | IC50 (Vero [7]) [µM] | Activity (Fusarium oxysporum) | Activity (Aspergillus fumigatus) | Activity (Aspergillus flavus) | Activity (Aspergillus terreus) | Activity (Candida albicans) | Activity (Candida parapsilosis) | Activity (Candida tropicalis) | fold change (FC) (Human alphaherpesvirus 1 [8]) | fold change (FC) (Human alphaherpesvirus 2 [9]) | MNTD (Human alphaherpesvirus 2 [10]) [µM] | IC50 (Vero [11]) [µM] | EC50 (Human alphaherpesvirus 1 [12]) [µM] | EC50 (Human alphaherpesvirus 2 [13]) [µM] | also measured
1 | CC(=O)Oc1cc2c(cc1C(C)C)C(=O)C[C@H]1[C@](C)(CN3C(=O)c4c(Cl)c(Cl)c(Cl)c(Cl)c4C3=O)CCC[C@]21C | 7.3 | >43.8 | 12.3 | >26 | 8.3 | >38.5 | > 320 | inactive | inactive | inactive | inactive | inactive | inactive | inactive | – | – | – | – | – | – | –
2 | Cc1ccc(S(=O)(=O)NC[C@]2(C)CCC[C@]3(C)c4cc(O)c(C(C)C)cc4CC[C@@H]23)cc1 | > 50 | – | 30.9 | 2.7 | 36 | 2.3 | 82.5 | inactive | inactive | inactive | inactive | inactive | inactive | inactive | – | – | – | – | – | – | –
3 | Nc1nc2c(ncn2COCCO)c(=O)[nH]1 [ACYCLOVIR] | – | – | – | – | – | – | – | – | – | – | – | – | – | – | 10000 | 1000 | 6.7 | > 1700 | 2.2 | 0.27 | –
4 | CC(C)c1cc2c(cc1O)[C@@]1(C)CCC[C@@](C)(C=O)[C@@H]1CC2 [18-OXOFERRUGINOL] | 60 | 1.5 | 21.6 | 4.2 | 33.2 | 2.7 | 90.8 | inactive | inactive | inactive | inactive | inactive | inactive | inactive | inactive | 1000 | 41.7 | 97.8 | 19.6 | 16.6 | MNTD (Human alphaherpesvirus 1 [14]): inactive; Activity (dengue virus type 2 [15]): Active; IC50 (Vero [16]): 52.2 µM; EC50 (Human alphaherpesvirus 1 [17]): Not Active; EC50 (Human alphaherpesvirus 2 [18]): Not Active; EC50 (dengue virus type 2 [19]): Not Active; EC50 (dengue virus type 2 [20]): 5 µM; Ratio IC50/EC50 [21]: 4.9; Ratio IC50/EC50 [22]: 5.9; Ratio IC50/EC50 [23]: 10.4; Activity (Human alphaherpesvirus 2 [24]): 68.2%; MIC80 (Trichophyton rubrum): 41.7 µM (≈ 12.5 µg/mL); MIC80 [25]: 83.3 µM (≈ 25 µg/mL)
5 | CC(C)c1cc2c(cc1O)[C@@]1(C)CCCC(C)(C)[C@@H]1CC2 [FERRUGINOL] | 64.9 | 1.4 | 48.2 | 1.9 | 21.3 | 4.2 | 90.4 | inactive | inactive | inactive | inactive | inactive | inactive | inactive | – | – | – | – | – | – | –
